The test system of data set [1] is Cystic fibrosis transmembrane conductance regulator (Homo sapiens), P13569 [F508del]. Briefly: Corrector activity at CFTR F508del mutant in human CFBE41o- cells assessed as appearance of CFTR mutant forms at 10 uM incubated for 4 hrs by Western blot analysis. The format is cell-based. On the technique in general: A western blot detects proteins with antibodies after separation by electrophoresis.

Data set [2] shares this test system. Briefly: Corrector activity at CFTR F508del mutant in human CFBE41o- cells assessed as decrease in accumulation of ubiquitylated CFTR at 10 uM incubated for 4 hrs in presence of MG-132 by Western blot analysis. Type of data set: cell-based. The procedure, abridged: (§1)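 Confluent CFBE41o– F508del cells were treated 24 h, with MG-132 (10 μM) or DMSO in the last 4 h. Lysate (600 μg protein) was immunoprecipitated with rabbit anti-CFTR (2 μg, 1 h RT) and protein A/G beads, then eluted reducing. Samples ran on 4–15% gradient SDS-PAGE and were western blotted. Bands were read by chemiluminescence, with densitometry of ubiquitylated CFTR.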

The subject of data set [3] is CFBE41o-. Put plainly: Induction of autophagy in human CFBE41o- cells harbouring CFTR F508del mutant assessed as increase in number of autophagic vacuoles at 20 nM incubated for 3 hrs by confocal microscopy based analysis. The format is functional, cell-based. The procedure, abridged: (§2)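 CFBE41o– F508del/HS-YFP cells (50,000/well) were treated 24 h with compound (5 μM), VX-809 (1 μM) or DMSO. SAR405 (2 μM) and torin1 (20 nM) were added near the end of incubation. Cells were then loaded with 50 μM MDC in PBS for 10 min at 37 °C, washed, and imaged. MDC spot number was normalized to control. n = 3; ANOVA with Dunnett test.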

In data set [4] the target is E3 ubiquitin-protein ligase RNF5 (Homo sapiens) (UniProt Q99942). Put plainly: Binding affinity to recombinant human RNF5 (1 to 117 residues) expressed in Escherichia coli BL21(DE3) at 50 uM by Microscale thermophoresis analysis. The method in brief: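 Human RNF5 aa 1–117 was expressed GST-tagged in E. coli BL21(DE3) with 0.2 mM IPTG for 5 h at 37 °C. It was purified on glutathione resin, TEV-cleaved, and RED-NHS labelled (5 nM). Binding check was run in PBS with 0.05% Tween-20, 0.1% PEG-8000 and 1 μM ZnCl2, ± 1 mM DTT, at ≤5% DMSO. Medium MST power, 20% excitation.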
Background: MST reads how a fluorescent partner responds to local heating, with and without ligand.

Data set [5] is described as follows: Aggregation property of the compound in PBS buffer at pH 7.5 by 1D 1H-NMR analysis. Type of data set: physicochemical. The procedure, abridged:
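Solubility by 1H 1D NMR and aggregation by WaterLOGSY at 298 K in PBS pH 7.5 with 1 μM ZnCl2, 1 mM DTT, 10% D2O, 1% DMSO-d6. Theoretical concentrations 20, 50 and 100 μM, with 200 μM 4-trifluoromethyl benzoic acid as internal reference. WaterLOGSY: mixing time 1.7 s, relaxation delay 2 s, 256 scans.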

Data set [6] relates to CFBE41o-. Briefly: Antiproliferative activity against human CFBE41o- cells harbouring CFTR F508del mutant/HS-YFP at 5 uM incubated for 48 hrs. The format is toxicity, cell-based. The procedure, abridged:
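Cells plated at 5000/well and treated after 6 h with compound (5 μM) or DMSO. Cell-covered area was followed by the YFP signal over 48 h on a high-content imager. Means ± SEM, n = 6. Three independent experiments; ANOVA with Dunnett test.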

For data set [7], the system named is CFBE41o-. Put plainly: Induction of autophagy in human CFBE41o- cells harbouring CFTR F508del mutant assessed as increase in number of autophagic vacuoles at 5 uM incubated for 24 hrs by confocal microscopy based analysis. Type of data set: functional, cell-based. The procedure, abridged:
as §2

Data set [8] has as its system CFBE41o-. Put plainly: Induction of apoptosis in human CFBE41o- cells assessed as increase in apoptosis at 100 uM incubated for 24 hrs by Hoechst 33342 and propidium iodide staining based analysis. Type of data set: toxicity, cell-based. The procedure, abridged:
(§3)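 Cells were plated at 10,000/well and treated after 6 h with compound (5, 20, 100 μM), VX-809 (1 μM), MG132 (50 μM) or DMSO for 24 h. Hoechst 33342 counted total nuclei and propidium iodide counted apoptotic nuclei, by high-content imaging. Means ± SEM; ANOVA with Dunnett test.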

In data set [9] the test system is Cystic fibrosis transmembrane conductance regulator (Homo sapiens), P13569 [F508del]. Briefly: Corrector activity at CFTR F508del mutant in human CFBE41o- cells assessed as decrease in accumulation of ubiquitylated CFTR at 10 uM incubated for 24 hrs in presence of VX-445 by Western blot analysis. Type of data set: cell-based. The procedure, abridged:
as §1

For data set [10] the test system is unchanged. Briefly: Corrector activity at CFTR F508del mutant in human CFBE41o- cells assessed as rescue of CFTR mutant at 10 uM incubated for 24 hrs in presence of VX-445 by Western blot analysis. The format is cell-based.
Data set [11] concerns CFBE41o-. Briefly: Induction of apoptosis in human CFBE41o- cells assessed as increase in apoptosis at 1 uM incubated for 24 hrs by Hoechst 33342 and propidium iodide staining based analysis. Type of data set: toxicity, cell-based. The method in brief: as §3
Data set [12] concerns Cystic fibrosis transmembrane conductance regulator (Homo sapiens), P13569 [F508del]. Put plainly: Corrector activity at CFTR F508del mutant in human CFBE41o- cells assessed as decrease in accumulation of ubiquitylated CFTR at 3 uM incubated for 24 hrs in presence of VX-661 by Western blot analysis. The format is cell-based. The procedure, abridged: as §1
The test system is the same in data set [13]. Briefly: Corrector activity at CFTR F508del mutant in human CFBE41o- cells assessed as rescue of CFTR mutant at 3 uM incubated for 24 hrs in presence of VX-661 by Western blot analysis. Type of data set: cell-based.

The structures appear in SMILES notation. The source made the active and inactive calls. Unless noted, the rule behind the calls is not given here.

Sequence of Cystic fibrosis transmembrane conductance regulator (Homo sapiens), P13569 [F508del] (P13569 as listed by the source): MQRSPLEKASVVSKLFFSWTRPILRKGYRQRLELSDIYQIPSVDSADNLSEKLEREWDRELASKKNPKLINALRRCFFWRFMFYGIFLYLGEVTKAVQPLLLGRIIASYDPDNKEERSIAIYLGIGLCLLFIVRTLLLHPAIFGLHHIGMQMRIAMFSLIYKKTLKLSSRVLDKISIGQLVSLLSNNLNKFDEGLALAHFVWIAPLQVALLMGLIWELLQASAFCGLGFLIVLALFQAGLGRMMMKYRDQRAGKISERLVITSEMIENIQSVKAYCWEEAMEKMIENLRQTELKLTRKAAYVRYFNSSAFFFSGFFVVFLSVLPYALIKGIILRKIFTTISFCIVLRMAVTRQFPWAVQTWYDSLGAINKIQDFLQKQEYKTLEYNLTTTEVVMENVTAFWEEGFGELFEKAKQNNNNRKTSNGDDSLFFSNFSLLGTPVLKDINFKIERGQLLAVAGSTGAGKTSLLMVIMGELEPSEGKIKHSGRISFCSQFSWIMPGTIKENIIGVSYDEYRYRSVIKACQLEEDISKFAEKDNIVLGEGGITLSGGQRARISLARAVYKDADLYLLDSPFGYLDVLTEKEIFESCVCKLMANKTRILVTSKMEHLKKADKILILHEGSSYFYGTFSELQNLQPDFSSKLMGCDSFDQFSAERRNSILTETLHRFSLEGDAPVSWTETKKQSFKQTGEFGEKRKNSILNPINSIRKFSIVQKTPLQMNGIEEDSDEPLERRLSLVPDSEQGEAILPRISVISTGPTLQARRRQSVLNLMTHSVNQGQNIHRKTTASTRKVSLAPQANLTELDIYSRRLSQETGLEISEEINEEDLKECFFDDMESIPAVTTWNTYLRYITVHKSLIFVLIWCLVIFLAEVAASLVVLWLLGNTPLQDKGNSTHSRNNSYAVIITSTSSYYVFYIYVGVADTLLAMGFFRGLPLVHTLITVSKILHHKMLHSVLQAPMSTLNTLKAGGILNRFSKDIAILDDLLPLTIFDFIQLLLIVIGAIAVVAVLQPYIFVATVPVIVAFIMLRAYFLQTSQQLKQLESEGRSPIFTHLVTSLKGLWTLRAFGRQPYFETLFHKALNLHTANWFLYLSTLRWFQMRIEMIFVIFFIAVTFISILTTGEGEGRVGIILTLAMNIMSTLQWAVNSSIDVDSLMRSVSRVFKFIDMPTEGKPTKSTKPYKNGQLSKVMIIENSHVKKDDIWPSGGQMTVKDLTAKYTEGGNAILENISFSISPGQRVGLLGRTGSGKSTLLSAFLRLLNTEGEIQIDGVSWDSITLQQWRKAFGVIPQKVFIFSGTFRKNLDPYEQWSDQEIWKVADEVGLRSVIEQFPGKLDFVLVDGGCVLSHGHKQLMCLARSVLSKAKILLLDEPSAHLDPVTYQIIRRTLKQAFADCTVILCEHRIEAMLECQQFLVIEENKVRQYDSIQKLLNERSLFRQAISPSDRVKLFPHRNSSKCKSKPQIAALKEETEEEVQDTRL
Sequence of E3 ubiquitin-protein ligase RNF5 (Homo sapiens) (Q99942 whole entry, the tested form may be a part): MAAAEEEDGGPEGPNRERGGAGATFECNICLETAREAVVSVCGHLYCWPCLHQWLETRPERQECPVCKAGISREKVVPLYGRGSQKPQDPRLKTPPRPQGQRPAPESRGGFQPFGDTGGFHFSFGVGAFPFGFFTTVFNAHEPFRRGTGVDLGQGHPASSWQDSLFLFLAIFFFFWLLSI

Consider `CC(C)C[C@@H](C=O)NC(=O)[C@H](CC(C)C)NC(=O)[C@H](CC(C)C)NC(=O)OCc1ccccc1`, for which the result in data set [1] was Active. The result in data set [2] was inactive. In the case of `CCC(=O)N1CCN(c2ccc(-n3c(=O)ccc4cnc5ccc(-c6cnc7ccccc7c6)cc5c43)cc2C(F)(F)F)CC1`, in data set [3], the outcome was Active. Take `Cc1ns/c(=N\C(=N\c2ccccc2)c2ccccc2)n1Cc1ccc(C(=O)O)cc1`: the result in [4] was Active. Moreover, the Activity entry in data set [5] is recorded as “Not Active”. In the case of `Cc1ns/c(=N\C(=N\c2ccccc2)c2ccccc2)n1Cc1cccc(N(C)C)c1`, the Activity entry in [6] is “Non-Toxic”.

As for `Cc1cccc(Cn2c(C)ns/c2=N\C(=N\c2ccccc2)c2ccccc2)c1`, the Activity result in data set [6] is recorded as “Non-Toxic”. `Cc1ns/c(=N\C(=N\c2ccccc2)c2ccccc2)n1Cc1ccc(F)cc1`: in data set [7], the result was inactive. For the same molecule, the Activity result in data set [6] is given as “Non-Toxic”. On to `COc1ccccc1Cn1c(C)ns/c1=N\C(=N\c1ccccc1)c1ccccc1`, for which the Activity entry in data set [8] is given as “Toxic”; in data set [6], “Non-Toxic”. In the case of `Cc1ns/c(=N\c2ccccn2)n1Cc1ccccc1`, in data set [5], the Activity result was “Not Active”. With `Cc1ns/c(=N\C(=N\c2ccccc2)c2ccccc2)n1Cc1cccc(F)c1`, the Activity result in [6] was “Non-Toxic”. The same measure, in the same setting: then `Cc1ns/c(=N\C(=N\c2ccccc2)c2ccccc2)n1Cc1cccc(Cl)c1`, with “Non-Toxic”. For the molecule `CC(C)(CO)c1cc2cc(NC(=O)C3(c4ccc5c(c4)OC(F)(F)O5)CC3)c(F)cc2n1C[C@@H](O)CO`, the outcome in data set [9] and in [10] was Active. In the case of `Cc1ccc(NC(=O)C2(c3ccc4c(c3)OC(F)(F)O4)CC2)nc1-c1cccc(C(=O)O)c1` [LUMACAFTOR], the values for the Activity entry in data set [11] and in [6] were “Toxic” and “Non-Toxic”, respectively. As for `Cc1nn(C)cc1S(=O)(=O)NC(=O)c1ccc(-n2ccc(OCC(C)(C)C(F)(F)F)n2)nc1N1C[C@@H](C)CC1(C)C`, the result in data set [12] and in [13] was Active. For `Cc1ns/c(=N\C(=N\c2ccccc2)c2ccccc2)n1Cc1ccc(Cl)cc1`, the Activity entry in data set [6] was “Non-Toxic”.

(Values after ChEMBL document CHEMBL5346963, “Innovative Strategy toward Mutant CFTR Rescue in Cystic Fibrosis: Design and Synthesis of Thiadiazole Inhibitors of the E3 Ligase RNF5” (J Med Chem, 2023).)
